Ecoli WT expand: growth inhibitors of wild-type E. coli, primary screen, strain BW25113, expanded library, OD600. OD600 absorbance. growth inhibition, % at 100 µM. 0.15% of 98,000 active;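 active = growth inhibition above about 50% at one test dose, limit read from the data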;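 also: growth measured after 20 h incubation at 37 °C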
tolC growth inh: growth inhibitors of E. coli tolC mutant, primary screen, strain BW25113 ΔtolC::kan, 384-well. OD615. growth inhibition, % at 10 µM (by protocol). 2.2% of 65,000 active;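 active = growth inhibition at or above a cutoff equal to the mean over every tested compound plus 3 SD, cut at about 60% in these data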;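 also: growth measured after 20 h incubation at 37 °C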
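Signal: optical density read at 615 nm; Assay system: E. coli ΔtolC::kan strain BW25113; Times: 20 h incubation with compound, 37 °C; Dosing: 10 µM final, single dose.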
PostGolgi yeast: phenotypic screen on post-Golgi transport, primary screen. post-Golgi transport phenotypic cell assay. inhibition, % at 10 µM. 0.9% of 98,000 active. AID 739, 2007;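 also: yeast cells grown in 1536-well plates; yeast grown about 18 h at 30C before absorbance read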
PostGolgi ctrl: growth inhibition of yeast control strain, primary screen, counter-screen for post-Golgi transport modulator project. efflux-deficient yeast background strain, growth absorbance A615, 16 h. 5% of 98,000 active. inhibition, % at 10 µM
Cav3 T inh: Cav3.2 calcium influx blockers – cell-based, Fluo-4 calcium fluorescence, FDSS, MLSMR library, primary screen; Cav3.2-expressing cells; hits give low values; B-score at 10 µM; 4% of 100,000 active; AID 449739, 2010;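 active = single-dose well whose peak fluorescence ratio is a statistical outlier from its plate by either plate-standardised score or position-corrected B-score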
Pyk2 oligo antag: antagonists of Pyk2 self-association, primary screen, Q293 cells, FERM NanoBiT luminescence, HTS. Protein-tyrosine kinase 2-beta (Homo sapiens), Q14289. hits give low values. z-score (the deposit names both 25 µM and 10 µM). 0.83% of 99,000 active;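 active = Z-score of -3 or lower, scaled per plate to the spread of control and sample wells; inactive = z-score above -3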;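 also: negative z-score means lost luminescence so less FERM oligomerization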
Large screens that a line does not name were inactive. Most compounds without a hit are left out; they make up all but 8.7% or so of the library. Rule as the data show it, unless noted: active = inhibition above about 30%; inactive = the rest.

O=C(Nc1ccc(Cl)cc1)N1CCC(c2nc(-c3ccc(F)cc3)no2)CC1	tolC growth inh 72
CC(C)(C)c1ccc(OCCON2C(=O)CCC2=O)c(Cl)c1	PostGolgi ctrl 33 (no result: tolC growth inh)
CCC(C)(C)n1nnnc1CN(Cc1ccc(Cl)cc1)Cc1ccco1	tolC growth inh 81 (no result: Cav3 T inh)
O=C1Nc2ccc(Br)cc2C1=Nc1ccc(-c2nnc3n2CCCCC3)cc1	none (no result: tolC growth inh, Cav3 T inh, Pyk2 oligo antag)
COCCCn1c(Cc2ccccc2)nnc1SCC(=O)N1CCCCC1	none
CC(C)(C)OC(=O)COc1cc(OCC(=O)OC(C)(C)C)c2c(=O)cc(-c3ccccc3)oc2c1	Cav3 T inh -4 (no result: tolC growth inh)
Cc1ccc(NC(=O)c2sc3ccccc3c2Cl)nc1	PostGolgi ctrl 31 (no result: tolC growth inh)
Cc1cccc(Oc2nc(-c3cccc([N+](=O)[O-])c3)nc3ccccc23)c1C	none (no result: tolC growth inh)
Cc1cc([N+](=O)[O-])c2[nH]c(C(=O)N/N=C/c3ccccc3C(=O)O)c(-c3ccccc3)c2c1	Pyk2 oligo antag -3.03 (no result: tolC growth inh, Cav3 T inh)
O=C(NCC1COc2ccccc2O1)C1C2C=CC3(CN(Cc4ccccc4Cl)C(=O)C13)O2 (configuration not stated)	Cav3 T inh -8.66
COC(=O)C(NC(=O)c1ccccc1)(Nc1cc(C)cc(C)n1)C(F)(F)F (configuration not stated)	Cav3 T inh -4.2 (no result: Ecoli WT expand, tolC growth inh, PostGolgi yeast, PostGolgi ctrl)
O=C(O)CNC(=O)C1COc2ccccc2O1 (configuration not stated)	none
COc1ccc(S(=O)(=O)Cc2ccc(C(=O)N3CCN(c4cc(Cl)ccc4C)CC3)o2)cc1	PostGolgi ctrl 32.4 (no result: Pyk2 oligo antag)
[C-]#[N+][C@H](O[C@@H]1O[C@H](CO)[C@@H](O)[C@H](O)[C@H]1O)c1ccccc1	Cav3 T inh -5.7 (no result: Ecoli WT expand, tolC growth inh, PostGolgi yeast, PostGolgi ctrl, Pyk2 oligo antag)
O=C(NC1CCCCC1)C(c1cccs1)N(C(=O)Cc1c[nH]c2ccccc12)c1ccc(F)cc1 (configuration not stated)	PostGolgi ctrl 48 (no result: tolC growth inh)
CC(=O)C1=C(O)C(=O)N(Cc2ccccc2)C1c1ccco1 (configuration not stated)	none
Cc1sc2c(c1C)c(=O)n(-c1cccc(C(F)(F)F)c1)c(=O)n2CC(=O)NCc1ccco1	none (no result: tolC growth inh)
COc1ccccc1S(=O)Cc1ccc(C(=O)NCCc2ccc(Cl)cc2)o1 (configuration not stated)	none (no result: Pyk2 oligo antag)
CN(C)S(=O)(=O)c1cccc(NC(=S)Nc2cc(Cl)cc(Cl)c2)c1	PostGolgi yeast 97, PostGolgi ctrl 84 (no result: tolC growth inh, Cav3 T inh)
O=C(O)c1cc(Cl)c2ccccc2c1O	tolC growth inh 66, Cav3 T inh -6.7
Cc1noc(NS(=O)(=O)c2ccc(NC(=O)Nc3ccc(Cl)c(Cl)c3)cc2)c1C	tolC growth inh 100
COc1cc(S(=O)(=O)N2CCN(C)CC2)c(OC)cc1Br	none
O=C(CCS(=O)(=O)c1ccc(Br)cc1)N1CCN(c2ccccc2Cl)CC1	Cav3 T inh -5.66 (no result: tolC growth inh)
O=C(CSc1ccc2nnc(-c3ccccc3)n2n1)N1CCCCC1	none (no result: Ecoli WT expand, PostGolgi yeast, PostGolgi ctrl, Cav3 T inh, Pyk2 oligo antag)
CCn1nc(C(=O)OCC(=O)c2cc(C)n(Cc3cccs3)c2C)c2ccccc2c1=O	PostGolgi ctrl 42
COc1cc2nc(=S)n3[nH]c(CCn4c(C)nc5ccccc54)nc3c2cc1OC	Cav3 T inh 3.3
Cc1cc(N2CCOCC2)nc(SCc2ccc(Cl)cc2Cl)n1	PostGolgi ctrl 42 (no result: tolC growth inh)
CCCCCCN=CC1=C(O)C(C(=O)OC)C(C)(C)CC1=O (configuration not stated)	none (no result: Cav3 T inh)
CC(C)(C)Nc1nc2nonc2nc1NC(C)(C)C	none (no result: tolC growth inh)
CCOC(=O)CSc1nnc(CNc2ccc(Cl)cc2)n1Cc1ccccc1	none (no result: Ecoli WT expand, tolC growth inh, PostGolgi yeast, PostGolgi ctrl)
Cc1ccc2cc(C(c3nnnn3CC3CCCO3)N3CCc4ccccc4C3)c(=O)[nH]c2c1 (configuration not stated)	PostGolgi ctrl 42
CCOC(=O)C(O)(CCC(O)(C(=O)OCC)C(=O)OCC)C(=O)OCC	none
Cn1c(=O)c2c(SCc3cccnc3)nc(CC(C)(C)C)nc2n(C)c1=O	tolC growth inh 97.4, PostGolgi ctrl 54.0 (no result: Pyk2 oligo antag)
Cn1cccc1CNC(=O)Nc1ccc(Cl)cc1	PostGolgi ctrl 37.9
O=C(COC(=O)c1cnccn1)c1ccc2c(c1)CCCC2	none
CCC(=O)NC(c1ccc([N+](=O)[O-])cc1)c1c(O)ccc2ccccc12 (configuration not stated)	Pyk2 oligo antag -3.1 (no result: tolC growth inh)
CCC1(CC)C(=O)C2=C3C1[C@H](C(=O)OC)C=C(C(=O)OC)C[C@H]3n1c(=O)n(-c3ccccc3)c(=O)n1[C@H]2C (some centres not stated)	none (no result: Ecoli WT expand, tolC growth inh, PostGolgi yeast, PostGolgi ctrl, Pyk2 oligo antag)
O=c1cc(CN2CCN(Cc3ccccc3)CC2)c2cc(Cl)ccc2o1	none
NC(=O)CSc1nc2ccccc2n1Cc1ccccc1F	none
COC(=O)c1ccc2c(c1)C(C)(C)C(/C=C/c1ccccc1O)=[N+]2C	Cav3 T inh -3.7 (no result: tolC growth inh)
COc1cccc(C=Nc2cc(C)on2)c1O	none
O=P(O)(CN1CCCCC1)C1CCCCC1O (configuration not stated)	none (no result: Ecoli WT expand, PostGolgi yeast, PostGolgi ctrl, Cav3 T inh, Pyk2 oligo antag)
CCN(C(=O)c1cc2cc3ccc(C)cc3nc2o1)c1ccc(OC)cc1	tolC growth inh 72
Cc1cc(N2CCN(c3ccccc3)CC2)nc(-n2nc(C)cc2C)n1	tolC growth inh 71
Cc1ccc(N2CCn3c2nc2c3c(=O)n(CCc3ccccc3)c(=O)n2C)cc1	none (no result: Ecoli WT expand, PostGolgi yeast, PostGolgi ctrl, Cav3 T inh, Pyk2 oligo antag)
COCCn1c(SCC(=O)Nc2ccc(S(N)(=O)=O)cc2)nc2ccccc21	none (no result: tolC growth inh)
Cc1cccc2cc(C(c3nnnn3CC3CCCO3)N3CCCc4ccccc43)c(=O)[nH]c12 (configuration not stated)	none
CS(=O)(=O)N(CC(=O)N1CCN(c2cccc(Cl)c2)CC1)c1cccc(F)c1	Cav3 T inh -6.3
Cc1csc(=N)n1CC(=O)N1CCc2ccccc21	none
Cc1cc(C)n(C(=O)CNC(=O)C2COc3ccccc3O2)n1 (configuration not stated)	none
COc1ccc(C2C(C#N)=C(N)N3C(=C2C#N)Sc2ccccc23)cc1 (configuration not stated)	PostGolgi ctrl 30 (no result: Pyk2 oligo antag)
C/C(=N/NS(=O)(=O)c1ccc(F)cc1)c1ccc(NC(=O)c2ccc(C)o2)cc1	none (no result: tolC growth inh)
NC(=O)CC(NC(=O)c1cccc(Br)c1)c1ccc(NCCN2CCOCC2)c([N+](=O)[O-])c1 (configuration not stated)	none (no result: Ecoli WT expand, tolC growth inh, PostGolgi yeast, PostGolgi ctrl, Pyk2 oligo antag)
CC(CCc1ccco1)NC(=O)CSc1cc(=O)n(C)c2ccccc12 (configuration not stated)	none
CCN(CC)S(=O)(=O)c1cccc(NC(=O)C(=O)c2c(-c3ccccc3)cc3ccccn23)c1	PostGolgi ctrl 72 (no result: tolC growth inh, Cav3 T inh)
CC(C)C(c1nnnn1Cc1ccccc1)N(Cc1ccco1)Cc1cccs1 (configuration not stated)	none
Cc1ccc(-n2nnnc2SCc2nnc(-c3ccccc3Br)o2)c(C)c1	PostGolgi ctrl 47.0
COC(=O)n1c(=O)oc2cc(S(=O)(=O)N3CCOCC3)ccc21	none
CCOC(=O)C1=C(C)NC(C)=C(C(=O)OCC)C1/C=C/c1ccccc1	none (no result: tolC growth inh)
Cc1cc(C(=O)OCC(=O)NCCCN2CCCC2=O)c2ccccc2n1	none (no result: tolC growth inh)
Cc1ccc(-c2noc(CCCN3C(=O)c4ccccc4C3=O)n2)cc1	PostGolgi ctrl 31 (no result: tolC growth inh)
C=CCn1c(C)cc(C(=O)CSc2nnc(Cc3ccccc3)o2)c1C	PostGolgi yeast 82, PostGolgi ctrl 96
O=C(CSc1nnc(Cn2nnc(-c3ccccc3)n2)n1-c1ccccc1)Nc1ccccc1	none
C=C(C)COc1ccc(-c2nc(N)ncc2Oc2ccccc2OCC)c(O)c1	Pyk2 oligo antag -4.5

Screens deposited in PubChem BioAssay by several laboratories.
